The results in this text go back to ChEMBL document CHEMBL3351794, “Synthesis and biological evaluation of pentacyclic strychnos alkaloids as selective modulators of the ABCC10 (MRP7) efflux pump” (J Med Chem, 2014).

For data set [1], the target named is P-gp (ABCB1) ATPase activity (Homo sapiens, UniProt P08183). As to the kind of experiment: Inhibition of P-gp (unknown origin) assessed as reduction in ATPase activity at 2.08 to 6.25 uM incubated over 20 mins by inorganic phosphate release assay. Put shortly:
(§1)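 P-gp ATPase assay run in the same way as the ABCC10 assay. Membrane protein (5−10 μg) was preincubated 5 min at 37 °C with test agent, buffer (Tris-HCl pH 7.5, KCl, azide, EGTA, ouabain, DTT) and MgCl2. The reaction was started with 5 mM ATP, run 20 min at 37 °C and quenched with SDS. Pi was measured colorimetrically.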

Data set [2] has as its target T1, ATP-binding cassette sub-family C member 10 (Homo sapiens) (UniProt Q5T3U5).
T1 sequence (whole entry): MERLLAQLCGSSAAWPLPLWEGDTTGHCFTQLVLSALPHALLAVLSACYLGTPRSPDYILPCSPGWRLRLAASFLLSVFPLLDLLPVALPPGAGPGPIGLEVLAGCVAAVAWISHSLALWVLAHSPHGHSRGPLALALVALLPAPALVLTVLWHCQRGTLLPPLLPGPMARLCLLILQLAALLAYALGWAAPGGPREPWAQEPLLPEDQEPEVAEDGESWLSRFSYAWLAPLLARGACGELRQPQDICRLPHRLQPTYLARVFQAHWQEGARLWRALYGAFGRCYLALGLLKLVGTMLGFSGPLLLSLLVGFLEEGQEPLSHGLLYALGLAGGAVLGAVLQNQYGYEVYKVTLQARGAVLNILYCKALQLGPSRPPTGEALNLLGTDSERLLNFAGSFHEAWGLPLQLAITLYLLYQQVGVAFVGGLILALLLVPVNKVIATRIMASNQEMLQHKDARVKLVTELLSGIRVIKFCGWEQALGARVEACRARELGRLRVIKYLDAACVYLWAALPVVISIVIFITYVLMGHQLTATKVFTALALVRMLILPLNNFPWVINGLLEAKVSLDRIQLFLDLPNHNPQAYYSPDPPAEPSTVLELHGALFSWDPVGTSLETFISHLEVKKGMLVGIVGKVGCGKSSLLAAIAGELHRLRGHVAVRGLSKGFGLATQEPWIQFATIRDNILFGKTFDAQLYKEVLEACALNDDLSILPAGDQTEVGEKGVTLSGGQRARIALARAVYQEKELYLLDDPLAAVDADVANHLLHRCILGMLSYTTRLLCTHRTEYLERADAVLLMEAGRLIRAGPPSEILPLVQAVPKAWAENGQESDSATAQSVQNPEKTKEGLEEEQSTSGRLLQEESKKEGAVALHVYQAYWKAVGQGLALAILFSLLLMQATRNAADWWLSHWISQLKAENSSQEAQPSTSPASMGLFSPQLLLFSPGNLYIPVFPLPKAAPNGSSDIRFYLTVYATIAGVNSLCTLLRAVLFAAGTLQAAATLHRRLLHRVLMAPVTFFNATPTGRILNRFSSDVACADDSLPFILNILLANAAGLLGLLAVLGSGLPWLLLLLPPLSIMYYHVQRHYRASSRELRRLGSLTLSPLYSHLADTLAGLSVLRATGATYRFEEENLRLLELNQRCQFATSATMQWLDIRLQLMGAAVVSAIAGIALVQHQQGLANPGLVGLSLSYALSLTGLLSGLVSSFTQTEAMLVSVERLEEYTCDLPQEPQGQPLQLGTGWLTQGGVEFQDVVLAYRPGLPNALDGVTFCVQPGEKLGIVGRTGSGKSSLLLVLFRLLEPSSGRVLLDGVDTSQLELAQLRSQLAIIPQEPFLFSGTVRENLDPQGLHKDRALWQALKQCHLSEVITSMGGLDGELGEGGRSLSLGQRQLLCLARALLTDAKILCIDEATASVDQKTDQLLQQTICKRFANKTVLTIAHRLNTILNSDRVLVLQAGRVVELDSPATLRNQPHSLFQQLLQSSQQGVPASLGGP
As to the kind of experiment: Inhibition of ABCC10 (unknown origin) assessed as reduction in BeFx-sensitive ATPase activity at 2.08 to 50 uM incubated over 20 mins by inorganic phosphate release assay. Put shortly: (§2)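 Membranes holding ABCC10 (5−10 μg protein) were preincubated for 5 min at 37 °C with test agent in 2× assay buffer (Tris-HCl pH 7.5, KCl, sodium azide, EGTA, ouabain, DTT) plus MgCl2. The reaction was started with 5 mM ATP and run 20 min at 37 °C, then stopped with 5% SDS. Released Pi was read colorimetrically (Lanzetta), and ABCC10 activity was taken as the BeFx-sensitive fraction.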

Data set [3] concerns the target T1, ATP-binding cassette sub-family C member 10 (Homo sapiens). The experiment in a line: Inhibition of ABCC10 (unknown origin) assessed as reduction in BeFx-sensitive ATPase activity incubated over 20 mins by inorganic phosphate release assay. Put shortly:
as §2

For data set [4], the target named is ATP-dependent translocase ABCB1 (Homo sapiens, UniProt P08183). The experiment in a line: Inhibition of P-gp (unknown origin) assessed as reduction in ATPase activity at 2.08 to 50 uM incubated over 20 mins by inorganic phosphate release assay. Summed up: as §1
Sequence of ATP-dependent translocase ABCB1 (P08183 whole entry): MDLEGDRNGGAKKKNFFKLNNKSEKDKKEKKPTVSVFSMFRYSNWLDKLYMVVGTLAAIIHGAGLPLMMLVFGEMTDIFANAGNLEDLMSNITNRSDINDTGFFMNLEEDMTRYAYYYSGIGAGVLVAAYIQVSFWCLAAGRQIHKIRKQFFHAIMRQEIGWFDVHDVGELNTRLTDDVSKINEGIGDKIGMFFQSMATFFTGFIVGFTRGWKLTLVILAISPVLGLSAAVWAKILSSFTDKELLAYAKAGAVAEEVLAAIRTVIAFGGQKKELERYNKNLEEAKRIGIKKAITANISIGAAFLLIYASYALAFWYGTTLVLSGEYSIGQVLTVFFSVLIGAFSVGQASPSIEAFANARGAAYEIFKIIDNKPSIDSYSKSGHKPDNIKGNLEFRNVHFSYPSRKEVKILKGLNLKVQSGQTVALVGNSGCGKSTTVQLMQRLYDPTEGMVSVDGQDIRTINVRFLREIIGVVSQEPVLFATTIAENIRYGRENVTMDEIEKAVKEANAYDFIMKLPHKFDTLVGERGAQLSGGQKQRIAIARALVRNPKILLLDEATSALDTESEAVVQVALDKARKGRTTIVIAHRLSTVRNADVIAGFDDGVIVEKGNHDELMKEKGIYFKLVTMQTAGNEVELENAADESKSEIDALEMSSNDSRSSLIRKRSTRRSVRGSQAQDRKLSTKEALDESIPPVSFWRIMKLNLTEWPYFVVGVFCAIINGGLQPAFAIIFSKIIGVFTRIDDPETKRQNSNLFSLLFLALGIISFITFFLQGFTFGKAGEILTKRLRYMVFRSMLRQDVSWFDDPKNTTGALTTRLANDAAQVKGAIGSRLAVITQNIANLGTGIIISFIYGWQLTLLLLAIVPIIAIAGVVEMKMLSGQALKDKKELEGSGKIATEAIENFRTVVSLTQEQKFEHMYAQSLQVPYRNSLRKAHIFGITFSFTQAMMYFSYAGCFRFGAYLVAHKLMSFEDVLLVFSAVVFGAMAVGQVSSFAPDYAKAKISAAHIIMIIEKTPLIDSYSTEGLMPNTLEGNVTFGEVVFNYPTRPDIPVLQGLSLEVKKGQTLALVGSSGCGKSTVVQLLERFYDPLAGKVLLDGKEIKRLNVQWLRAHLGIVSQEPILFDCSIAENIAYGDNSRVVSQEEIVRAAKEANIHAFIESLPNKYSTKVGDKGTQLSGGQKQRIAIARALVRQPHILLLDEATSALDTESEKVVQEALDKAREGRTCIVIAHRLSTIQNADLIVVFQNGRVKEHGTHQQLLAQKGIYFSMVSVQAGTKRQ
The target of data set [5] is T1, ATP-binding cassette sub-family C member 10 (Homo sapiens). As to the kind of experiment: Inhibition of ABCC10 (unknown origin) assessed as reduction in BeFx-sensitive ATPase activity at 12.5 uM incubated over 20 mins by inorganic phosphate release assay. Put shortly:
as §2

The target is the same in data set [6]. As to the kind of experiment: Inhibition of ABCC10 (unknown origin) expressed in HEK293 cells assessed as reversal of paclitaxel resistance at 12.5 uM after 72 hrs by MTS/PMS assay. Format: cell-based. Put shortly: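 Cells used were HEK293-pcDNA3 vector control and the ABCC10 (MRP7) transfectants C17 and C18, seeded in triplicate at 5000 cells/well in DMEM with 10% FBS. Next day, paclitaxel was added at various concentrations, with or without modulator at 12.5 μM. Survival was read after 72 h of drug exposure by MTS/PMS colorimetric assay.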

Data set [7] shares this target. As to the kind of experiment: Inhibition of ABCC10 (unknown origin) assessed as reduction in BeFx-sensitive ATPase activity at 50 uM incubated over 20 mins by inorganic phosphate release assay. Summed up: as §2

The source made the active and inactive calls. The rule behind the calls is not given here.

Sequence of P-gp (ABCB1) ATPase activity (P08183 whole entry): as above

What is called inhibition is the change of the read-out against control, counted positive when it falls. Turning to `COC(=O)C1=C2Nc3ccccc3[C@@]23CCN2C[C@H]([C@@H](C)O)[C@@H]1C[C@H]23`, the inhibition at 20 min in data set [1] worked out at 35%. The inhibition entry in data set [2] was “inactive”.

As for `COc1ccc2cc1Oc1ccc(cc1)C[C@H]1c3c(cc4c(c3Oc3cc5c(cc3OC)CCN(C)[C@@H]5C2)OCO4)CCN1C`, in data set [3], the inhibition was 20%.

`CCOC(=O)O[C@H](C)[C@H]1CN2CC[C@]34C(=C(C(=O)OC)[C@H]1C[C@H]23)Nc1ccccc14` [ALSTOLUCINE A]: the inhibition entry in data set [2] is “inactive”. Moreover, the “inhibition (INH)” value in data set [4] is “Not Active”.

In the case of `COC(=O)C1=C2Nc3ccccc3[C@@]23CCN2C[C@@H](C(C)=O)[C@@H]1C[C@H]23` [ALSTOLUCINE B], the inhibition in data set [5] is 40%; in data set [6], 50%. For the same molecule, the “inhibition (INH)” value in data set [4] is recorded as “Not Active”.

On to `COC(=O)C1=C2Nc3ccccc3[C@@]23CCN2C[C@H](C(C)=O)[C@@H]1C[C@H]23` [ALSTOLUCINE F], for which the inhibition stood at 40% in data set [7] and 50% in data set [6]. For the same molecule, in data set [4], the “inhibition (INH)” value is on record as “Not Active”.
